Screens as filed in PubChem.
Yeast lifespan up = compounds extending yeast replicative lifespan, primary screen, S. cerevisiae, OD615 | 0.68% of 130,000 active | S. cerevisiae growth with nicotinamide; deaD strain in restrictive glucose medium | AID 775, 2007 | inhibition of the nicotinamide effect, % at 10 µM;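 active means inhibition above a set limit, placed 3 SD over the median of all compounds, cut at about 26% in these data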;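 further: 0% = nicotinamide-treated wells and 100% = cells grown without nicotinamide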
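Assay system: engineered S. cerevisiae DeaD replicative-lifespan strain, galactose-grown log-phase cells; medium: restrictive CSMM-D dextrose medium; also added: nicotinamide, 1.5 mM, co-present with compound; schedule: 48 h compound exposure at 30 °C, humidified; detection: absorbance at 615 nm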
RAM inhibit = inhibitors of the yeast RAM network, primary screen, dse1pr::URA3 reporter, 5-FOA selection; S. cerevisiae dse1pr::URA3 reporter, 5-FOA growth OD615, 2 d; analog-sensitive cbk1-as2 kinase mutant strain; inhibition, % at 50 µM; 1.8% of 190,000 active;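 active means inhibition above a set limit, 3 SD over mean compound inhibition, cut at about 8.4% in these data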;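 further: 0% = DMSO-only wells with no growth and 100% = 10 µM 1-NA-PP1 full growth; inhibition rescues growth on 5-FOA so higher OD means more RAM inhibition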
BB579 growth dn = growth inhibitors of yeast BB579 in restrictive medium, primary screen, yeast lifespan-shortening project, S. cerevisiae. 0.51% of 140,000 active. inhibition, % at 10 µM. AID 804, 2007. OD615, 48 h;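 active means inhibition above a set limit, 3 SD over the mean compound inhibition, cut at about 44% in these data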
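Test system: DeaD yeast strain BB579 / Buffer or medium: restrictive glucose-based CSMM-D medium / Doses: single 10 µM dose / Schedule: 4 h cell preincubation, 48 h compound exposure, 30 °C humidified / Technique: culture absorbance at 615 nm / Controls: amphotericin B positive control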
b-catenin transl = modulators of beta-catenin nuclear translocation, primary screen, imaging, HeLa cells, immunofluorescence, high-content; nuclear translocation activity, % at 5 µM; 0.3% of 190,000 active; AID 1665, 2009;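 active means nuclear translocation activity above 50% at 5 µM, with a well cell count of 50 or more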;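 further: per-cell ratio of nuclear to cytoplasmic median beta-catenin stain intensity; plate controls were DMSO negative control for no effect and GSK-3 inhibitor IX positive control for full effect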
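Technique: fluorescence imaging of beta-catenin antibody stain plus DAPI / Material: human HeLa cell line / Incubation: compound treatment 24 h, 37°C, 5% CO2 / Read-out basis: % activation of per-cell nuclear versus cytoplasmic median beta-catenin signal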
Efa HMGR inh = inhibitors of E. faecalis class II HMGR, primary screen, biochemical, Enterococcus faecalis. HMG-CoA reductase (Enterococcus faecalis, mvaE). purified E. faecalis HMGR, NADPH absorbance 340 nm kinetic. inhibition, % at 10 µM. 0.41% of 190,000 active. AID 1066, 2008;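 active means inhibition above a set limit, the median over all tested compounds plus 3 SD, cut at about 9.5% in these data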;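 further: enzyme runs in reverse so mevalonate oxidation gives rising NADPH absorbance; 0% = complete reaction with DMSO and 100% = background rate lacking mevalonate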
MT stabilize HCS = microtubule stabilizers in HeLa cells, primary screen, imaging, high-content imaging. HeLa tubulin immunostaining HCS, 24 h; share of cells brighter than vehicle mean+2SD. % tubulin-high responders, % at 10 µM. 0.83% of 200,000 active. AID 2205, 2009;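 active means plate Z-score above 3 for both tubulin-high and condensed-nucleus cell shares, with cell loss under 80%, at 10 µM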;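 further: anti alpha tubulin signal scored within the nucleus-defined area of each cell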
The depositor's hits bear a star; . = not tested or not shown. Most compounds without a hit are left out; they make up all but 3.5% or so of the library.

SMILES	Yeast lifespan up	RAM inhibit	BB579 growth dn	b-catenin transl	Efa HMGR inh	MT stabilize HCS
Cc1ccc(NC(=S)NNC(=O)c2ccccc2OC(F)F)cc1	-8	1	-50	1	4	45*
Cc1nnc(NC(=O)Nc2cccc(Cl)c2)s1	-5	3	-35	0	1	2
CC1CCN(C(=O)N2c3ccccc3Sc3ccccc32)CC1	3	4	-11	.	-1	2
CCOC(=O)c1c(C)[nH]c(C(C)=O)c1C	-13	0	-66	2	-1	10
CCN(CC)S(=O)(=O)c1ccc(Cl)c(NC(=O)COC(=O)c2ccc(O)cc2)c1	.	2	.	0	2	3
OCCC1CN(Cc2cnc(-c3cccc4ccccc34)nc2)CCN1C1CCCCC1 (stereo not drawn)	.	1	.	-3	-1	2
O=C(CCCCCN1C(=O)c2ccccc2C1=O)Oc1ccc2c3c(c(=O)oc2c1)CCC3	23	11*	-50	-3	-7	4
O=C(NCC1CCCO1)C(c1cccs1)N(Cc1cccs1)C(=O)Cn1nnc(-c2cccs2)n1 (stereo not drawn)	.	4	-25	2	16*	4
CCOc1ccc(N2C(=O)CN(O)C=C3N=c4ccccc4=C32)cc1	.	2	.	-2	-5	4
CC(=O)Nc1ccc(S(=O)(=O)Nc2nc3ccccc3nc2N2CCCC2)cc1	-18	0	-30	-1	-4	2
N#CCCN(CCN1CCCC1)S(=O)(=O)c1ccc(-c2ccc([N+](=O)[O-])cc2)cc1	.	1	.	0	-4	2
Cc1cc(NC(=O)c2ccc(C#N)cc2)on1	.	2	.	0	-3	1
Cc1nn(-c2ccccc2)c(Cl)c1/C=C1\SC(=S)N(CCCCCC(=O)O)C1=O	.	.	.	0	.	.
O=c1cc(C(F)(F)F)[nH]c2ccc(OC(F)(F)F)cc12	.	.	.	-1	.	.
Cc1cccc(NC(=O)C(=O)NCC2CCCO2)c1 (stereo not drawn)	.	1	.	0	3	2
Cc1nc2ccc(NS(=O)(=O)c3c(C)c(C)cc(C)c3C)cc2s1	8	2	-39	2	0	44*
CCOC(=O)CCSc1nc(-c2ccc3c(c2)OCO3)cc(C(F)(F)F)c1C#N	7	11*	-83	-4	-3	2
O=C(c1ccco1)N(CCC(c1ccccc1)c1ccco1)Cc1ccccc1 (stereo not drawn)	9	11*	-29	6	-4	3
CCOC(=O)c1[nH]c2ccc(OC)cc2c1NC(=O)OC	-21	0	-11	-3	0	3
CC(=O)n1cc([C@H]2C=C(C(=O)NCc3ccccc3)O[C@@H](OCCCCO)C2)c2ccccc21	.	8.8*	.	-1	-4	4
Cc1nc2cc(C(=O)N3c4ccccc4CC3C)ccc2s1 (stereo not drawn)	.	0	.	47	-1	26*
Cn1c(=O)c(=O)n(C)c2cc(S(=O)(=O)N3CCCC3C(=O)NCc3cccnc3)ccc21 (stereo not drawn)	.	.	.	-2	.	.
Cc1cccc(Cn2c(=O)n(-c3ccc(CC(=O)NCc4ccco4)cc3)c(=O)c3sccc32)c1	-10	3	3	-1	-1	29*
Cc1oc(S(=O)(=O)N2CCCCC2)cc1NC(=O)Nc1ccc(Cl)cc1	.	.	.	0	.	.
O=C(N/N=C/c1cccs1)c1n[nH]c2c1CCC2	-1	-1	-25	0	-2	25*
SMILES	Yeast lifespan up	RAM inhibit	BB579 growth dn	b-catenin transl	Efa HMGR inh	MT stabilize HCS
COc1ccc(N(CC(=O)Nc2cc(Cl)ccc2OC)S(=O)(=O)c2c(C)noc2C)cc1	-5	4	-35	0	0	16*
CCOC(=O)c1c(NC(=O)c2cccnc2)sc(C)c1C	-23	3	-27	5	1	3
O=C(N/N=C/c1ccc(Cl)cc1)c1n[nH]c2c1CCCC2	.	.	.	100*	.	.
COc1ccc(CC(=O)Nc2ccc(C(=O)O)cc2NC(=O)Cc2ccc(OC)cc2)cc1	.	3	.	0	-3	3
CCOc1ccc(Cc2c(Cl)nc(SC)nc2N(C)C)cc1	-4	7	-34	3	-4	22*
Cc1ccc2cc(CCNS(=O)(=O)c3ccc(F)cc3)c(=O)[nH]c2c1C	.	8.5*	.	-3	-1	2
CCN(CC)S(=O)(=O)c1ccc(Cl)c(NC(=O)COc2ccccc2[N+](=O)[O-])c1	7	8.8*	-27	0	0	2
COc1ccc(CCNC(=O)CSc2nc3[nH]ncc3c(=O)n2-c2ccc(C)c(Cl)c2)cc1OC	.	-1	.	.	-6	1
O=S(=O)(/C=C/c1ccccc1)NC1CCCCCCC1	27*	2	-46	-5	0	2
CCN(C(=O)CSc1nc2ccccc2c(=O)n1C(C)COC)C1CCS(=O)(=O)C1 (stereo not drawn)	.	1	.	-4	-1	5
NC(=O)c1ccc(NC(=O)COC(=O)C2CC(=O)N(Cc3ccccc3)C2)cc1 (stereo not drawn)	.	2	.	1	-2	5
O=C(CNC(=O)c1ccc2c(c1)OCO2)N/N=C(Br)/C=C/c1ccccc1	-3	1	-22	-1	-7	19*
Cc1cc(C(=O)CN2C(=O)NC(C)(CC(C)C)C2=O)c(C)n1-c1ccc2c(c1)OCO2 (stereo not drawn)	65*	1	-21	0	-7	3
COc1ccc(-n2cccc2/C=C2\C(=N)N3N=C(C(C)C)SC3=NC2=O)cc1	.	11*	.	-2	-4	1
Brc1ccc2c(c1)C(C1=NCCN1)c1ccccc1CS2 (stereo not drawn)	9	0	-20	51*	-2	24
COc1ccccc1C1=NOC(COC(=O)c2ccc(Br)cc2)C1 (stereo not drawn)	-1	10*	-62	0	0	3
CCOc1cc(C2C3=C(CC(C)(C)CC3=O)Nc3n[nH]c(C)c32)ccc1O (stereo not drawn)	.	-1	.	-1	1	4
COc1ccc(S(=O)(=O)Nc2cccnc2)cc1	.	.	.	0	.	.
CN(C)S(=O)(=O)c1ccc(C(=O)NNC(=O)C2COc3ccccc3O2)cc1 (stereo not drawn)	.	4	.	0	-6	5
Cc1cc(=O)n2c(n1)SCOC2	.	.	.	1	.	.
O=c1c(C(c2ccccc2)c2c(O)sc3ccccc3c2=O)c(O)sc2ccccc12	26*	.	-9	.	-1	3
CC(=O)Nc1nonc1NC(=O)COc1ccccc1	.	-1	.	-2	-2	3
